# Calls of active or inactive are those of the source.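 How the source made its calls, unless noted: active means calcium signal rise above buffer-control mean plus 5 SD in both duplicates, and also a hit in the primary screen; inactive means the rest.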
# Molecular target: Short transient receptor potential channel 6 (Mus musculus) (UniProt Q61143)
# Assay: positive modulators of mouse TRPC6 channel – HEK293 cells, membrane potential dye, duplicate, selectivity assay for TRPC4 potentiator project, confirmation (AID 434952;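 active means compound raising the membrane signal above positive-control mean plus 3 SD in both repeats, and a primary screen hit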)
# Settings: HEK293 TRPC6, membrane potential dye fluorescence, at 10 µM; maximal acetylcholine added after compound unless noted
# Sequence of Short transient receptor potential channel 6 (Mus musculus) (Q61143 whole entry, looked up): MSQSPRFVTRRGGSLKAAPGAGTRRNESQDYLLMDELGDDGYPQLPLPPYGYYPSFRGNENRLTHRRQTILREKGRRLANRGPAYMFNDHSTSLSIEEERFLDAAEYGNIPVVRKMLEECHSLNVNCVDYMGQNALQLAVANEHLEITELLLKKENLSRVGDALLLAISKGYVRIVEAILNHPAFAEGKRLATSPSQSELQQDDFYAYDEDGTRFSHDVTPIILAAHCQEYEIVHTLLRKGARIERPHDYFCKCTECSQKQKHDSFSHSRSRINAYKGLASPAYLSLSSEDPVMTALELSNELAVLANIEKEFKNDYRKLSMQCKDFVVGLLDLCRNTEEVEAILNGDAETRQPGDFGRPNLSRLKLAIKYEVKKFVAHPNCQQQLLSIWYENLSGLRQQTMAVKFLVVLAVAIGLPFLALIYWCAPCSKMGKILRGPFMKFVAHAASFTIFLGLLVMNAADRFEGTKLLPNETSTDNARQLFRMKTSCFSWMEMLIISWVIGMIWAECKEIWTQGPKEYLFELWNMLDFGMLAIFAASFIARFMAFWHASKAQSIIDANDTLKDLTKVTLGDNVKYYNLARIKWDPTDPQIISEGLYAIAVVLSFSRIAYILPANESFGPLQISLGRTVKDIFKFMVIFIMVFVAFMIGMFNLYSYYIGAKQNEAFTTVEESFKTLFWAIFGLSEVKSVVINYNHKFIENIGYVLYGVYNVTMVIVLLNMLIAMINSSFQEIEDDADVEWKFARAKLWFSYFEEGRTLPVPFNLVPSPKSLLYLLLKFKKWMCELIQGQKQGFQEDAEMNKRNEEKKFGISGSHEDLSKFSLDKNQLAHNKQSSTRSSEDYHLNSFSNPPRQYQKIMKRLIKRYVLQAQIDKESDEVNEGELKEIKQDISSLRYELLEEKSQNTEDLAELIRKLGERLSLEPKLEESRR
row,Compound,outcome
1,Cc1ccc(C2CN(C)CC2C(=O)c2ccc(F)cc2)cc1 (configuration not stated),inactive
2,O=C(Cc1ccccc1)N1CCN(Cc2cccc(Br)c2)CC1,inactive
3,Cc1cccc(N=Cc2c(O)n(-c3ccccc3C)c(=O)[nH]c2=O)c1,inactive [setting not given]
4,CC(Cc1ccccc1Sc1ccccc1O)N(C)C (configuration not stated),inactive
5,COc1ccc(OC)c(CN2CCCC(C(=O)c3sccc3C)C2)c1 (configuration not stated),inactive
6,CCCCc1ncc(CN2CCCC(C(=O)c3ccc(SC)cc3)C2)[nH]1 (configuration not stated),inactive

# Molecular target: Short transient receptor potential channel 4 (Mus musculus) (UniProt Q9QUQ5)
# Assay: calcium flux activators in TRPC4/5HT1a cells, counter-screen for TRPC4 activator project, cell-based, second counter screen, HEK293 TRPC4/5HT1a, Fluo-4 (AID 434977)
# Settings: Fluo-4 calcium flux, at 10 µM; active compounds read high
row,Compound,outcome
1,Cc1ccsc1C(=O)C1CCCN(Cc2ccccc2O)C1 (configuration not stated),inactive
2,COc1ccc(C[C@@H]2c3cc(O)c(OC)cc3CCN2C)cc1O,inactive
3,CCC1=Nc2cc(C(=O)N3CCC4(CC3)OCCO4)ccc2Sc2ccc(C)cc21,inactive
4,Cc1ccc(CN2C3CCCC2CC(NC(=S)NCc2ccccc2)C3)cc1 (configuration not stated),inactive
5,COc1ccc(Br)cc1CN1CCN(C(=O)Cc2ccccc2)CC1,inactive
6,CC(C)CN(CC(C)C)c1ccc(C=C2C(=O)NC(=S)NC2=O)cc1[N+](=O)[O-],inactive
7,CCOC(=O)C1(CCc2ccccc2)CCN(Cc2cccc3c2OCO3)CC1,inactive
8,COc1ccc(CN2CCCC(C(=O)c3sccc3C)C2)cc1O (configuration not stated),inactive
9,CCN1CCN(Cc2cc(Br)ccc2O)CC1,inactive
10,CCN(CC)c1ccc([N+](=O)[O-])c2cccnc12,inactive
11,CN(CCOc1ccc(C=C2C(=O)NC(=O)NC2=O)cc1)c1ccccn1,inactive
12,CCN(CC)CC(=O)Nc1ccc(Cl)cc1C(=O)c1ccccc1,inactive
13,COc1cccc(O)c1CN1CCCC(C(=O)c2sccc2C)C1 (configuration not stated),inactive
14,CCC1=Nc2cc(C(=O)N3CCC4(CC3)OCCO4)ccc2Sc2ccc(Br)cc21,inactive
15,COc1ccc2[nH]cc(CCN(C)C)c2c1,inactive
16,CC(=O)OC1(c2ccccc2)CCN(C2CCCCC2)CC1C (configuration not stated),inactive
17,CCOC(=O)C1(c2ccccc2)CCN(CC(=O)Nc2ccc(C)cc2)CC1,inactive
18,COc1ccc(O)c(CN2CCCC(C(=O)c3sccc3C)C2)c1 (configuration not stated),inactive
19,Clc1ccc(OCC#CCN2CCCC2)cc1,inactive

row,Compound,outcome
1,O=C(c1cccc(C(F)(F)F)c1)C1CCCN(Cc2ccccc2O)C1 (configuration not stated),inactive
2,CCOC(=O)C1(CCc2ccccc2)CCN(Cc2ccco2)CC1,inactive
3,Nc1ccccc1-[n+]1c(-c2ccccc2)cc(-c2ccccc2)cc1-c1ccccc1,inactive
4,CCc1nccc2c1[nH]c1ccccc12,inactive
5,CCOC(=O)C(O)(c1ccc(NC(=S)NC(=O)c2ccc(Cl)cc2Cl)c(C)c1)C(F)(F)F (configuration not stated),inactive
6,COc1ccc(OC)c(N2Cc3ccccc3C2=N)c1,inactive
7,CCOc1c(Cl)cc(CNC(C)C(O)c2ccccc2)cc1OC (configuration not stated),inactive
8,Cc1cccc(N2CCc3c2nc2ccccc2c3N)c1,inactive
9,COc1ccc(C)cc1NC1=NC(C)(C)CS1,inactive
10,N=c1n(CCO)c2ccccc2n1Cc1ccccc1,inactive
11,CCc1ccc(OCCCN=C(C)c2c(O)n(C)c(=O)n(C)c2=O)cc1,inactive
12,O=C(CN1CCCC1)Nc1ccc(Cl)cc1C(=O)c1ccccc1,inactive
13,O=C(c1ccc(Cl)cc1)C1CCCN(C2CCSCC2)C1 (configuration not stated),inactive
14,Cc1ccc(C2CN(C)CC2C(=O)c2ccc(F)cc2)cc1 (configuration not stated),inactive
15,O=C(Cc1ccccc1)N1CCN(Cc2cccc(Br)c2)CC1,inactive
16,Cc1cccc(N=Cc2c(O)n(-c3ccccc3C)c(=O)[nH]c2=O)c1,inactive
17,CC(Cc1ccccc1Sc1ccccc1O)N(C)C (configuration not stated),inactive
18,COc1ccc(OC)c(CN2CCCC(C(=O)c3sccc3C)C2)c1 (configuration not stated),inactive
19,CCCCc1ncc(CN2CCCC(C(=O)c3ccc(SC)cc3)C2)[nH]1 (configuration not stated),inactive

# System: not listed separately
# Assay: serotonin-gated TRPC4 signal block – cell-based, second counter screen, HEK293 TRPC4/5HT1a, Fluo-4, counter-screen for TRPC4 inhibitor project, confirmation (AID 434978;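 active means primary screen active whose calcium signal fell more than 3 SD beyond the full-serotonin control mean in both duplicate plates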;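 on outcome: serotonin given first at submaximal then at maximal dose after compound preincubation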)
# Settings: Fluo-4 calcium flux, at 10 µM; inhibition: active compounds read high, serotonin added to trigger calcium flux unless noted; outcome: serotonin added to trigger calcium flux unless noted
# Method in brief: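 Times: 110 s each for compound, submaximal and ECmax serotonin; Assay system: TRPC4/5HT1a HEK293 cells; Also added: serotonin, a submaximal addition followed by a maximal (ECmax) addition; Replicates: each compound tested on duplicate plates; Measured by: Fluo-4 calcium fluorescence.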
Compound,inhibition,outcome
Cc1ccsc1C(=O)C1CCCN(Cc2ccccc2O)C1 (configuration not stated),44.9% (active),
COc1ccc(C[C@@H]2c3cc(O)c(OC)cc3CCN2C)cc1O,,inactive
CCC1=Nc2cc(C(=O)N3CCC4(CC3)OCCO4)ccc2Sc2ccc(C)cc21,,inactive [setting not given]
Cc1ccc(CN2C3CCCC2CC(NC(=S)NCc2ccccc2)C3)cc1 (configuration not stated),36.3% (active),
COc1ccc(Br)cc1CN1CCN(C(=O)Cc2ccccc2)CC1,20.6% (active),
CC(C)CN(CC(C)C)c1ccc(C=C2C(=O)NC(=S)NC2=O)cc1[N+](=O)[O-],8.19% [active compounds read high] (active),
CCOC(=O)C1(CCc2ccccc2)CCN(Cc2cccc3c2OCO3)CC1,,inactive
COc1ccc(CN2CCCC(C(=O)c3sccc3C)C2)cc1O (configuration not stated),21.3% (active),
CCN1CCN(Cc2cc(Br)ccc2O)CC1,,inactive
CCN(CC)c1ccc([N+](=O)[O-])c2cccnc12,28% (active),
CN(CCOc1ccc(C=C2C(=O)NC(=O)NC2=O)cc1)c1ccccn1,,inactive [setting not given]
CCN(CC)CC(=O)Nc1ccc(Cl)cc1C(=O)c1ccccc1,33.6% (active),
COc1cccc(O)c1CN1CCCC(C(=O)c2sccc2C)C1 (configuration not stated),29.8% (active),
CCC1=Nc2cc(C(=O)N3CCC4(CC3)OCCO4)ccc2Sc2ccc(Br)cc21,,inactive [setting not given]
COc1ccc2[nH]cc(CCN(C)C)c2c1,,inactive [setting not given]
CC(=O)OC1(c2ccccc2)CCN(C2CCCCC2)CC1C (configuration not stated),,inactive [setting not given]
CCOC(=O)C1(c2ccccc2)CCN(CC(=O)Nc2ccc(C)cc2)CC1,,inactive [setting not given]
COc1ccc(O)c(CN2CCCC(C(=O)c3sccc3C)C2)c1 (configuration not stated),29.4% (active),
Clc1ccc(OCC#CCN2CCCC2)cc1,,inactive

Compound,inhibition,outcome
O=C(c1cccc(C(F)(F)F)c1)C1CCCN(Cc2ccccc2O)C1 (configuration not stated),24.6% (active),
CCOC(=O)C1(CCc2ccccc2)CCN(Cc2ccco2)CC1,,inactive
Nc1ccccc1-[n+]1c(-c2ccccc2)cc(-c2ccccc2)cc1-c1ccccc1,,inactive
CCc1nccc2c1[nH]c1ccccc12,9.99% (active),
CCOC(=O)C(O)(c1ccc(NC(=S)NC(=O)c2ccc(Cl)cc2Cl)c(C)c1)C(F)(F)F (configuration not stated),,inactive
COc1ccc(OC)c(N2Cc3ccccc3C2=N)c1,21.8% (active),
CCOc1c(Cl)cc(CNC(C)C(O)c2ccccc2)cc1OC (configuration not stated),,inactive
Cc1cccc(N2CCc3c2nc2ccccc2c3N)c1,24.6% (active),
COc1ccc(C)cc1NC1=NC(C)(C)CS1,,inactive
N=c1n(CCO)c2ccccc2n1Cc1ccccc1,42.9% (active),
CCc1ccc(OCCCN=C(C)c2c(O)n(C)c(=O)n(C)c2=O)cc1,,inactive [setting not given]
O=C(CN1CCCC1)Nc1ccc(Cl)cc1C(=O)c1ccccc1,21.8% (active),
O=C(c1ccc(Cl)cc1)C1CCCN(C2CCSCC2)C1 (configuration not stated),31.4% (active),
Cc1ccc(C2CN(C)CC2C(=O)c2ccc(F)cc2)cc1 (configuration not stated),38% (active),
O=C(Cc1ccccc1)N1CCN(Cc2cccc(Br)c2)CC1,37.8% (active),
Cc1cccc(N=Cc2c(O)n(-c3ccccc3C)c(=O)[nH]c2=O)c1,,inactive [setting not given]
CC(Cc1ccccc1Sc1ccccc1O)N(C)C (configuration not stated),33% (active),
COc1ccc(OC)c(CN2CCCC(C(=O)c3sccc3C)C2)c1 (configuration not stated),25.9% (active),
CCCCc1ncc(CN2CCCC(C(=O)c3ccc(SC)cc3)C2)[nH]1 (configuration not stated),41.9% (active),
